The values that follow come from ChEMBL document CHEMBL3992549, “Combretastatin A4-β-Galactosyl Conjugates for Ovarian Cancer Prodrug Monotherapy” (ACS Med Chem Lett, 2017).

Active and inactive are the calls of the source. The rule behind the calls is not given here.

Series [1] relates to OVK18. The experiment in a line: Cytotoxicity against human OVK18 cells assessed as reduction in cell viability at 10 nM after 48 hrs in presence of beta-galactosidase inhibitor beta-GA by WST8 assay. Type of series: functional, cell-based. The method in brief: (§1)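 β-Galactosidase inhibition condition was 1 mM β-GA present during compound treatment.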
In general terms: Tetrazolium assays rely on reduction of a dye to a coloured formazan, in cell work by metabolically active cells.

The species entered for series [2] is Homo sapiens. The experiment in a line: Induction of microtubule disruption in human OVCAR3 cells assessed as nuclear contraction at 10 nM after 24 hrs by Alexa Fluor 647/DAPI staining based fluorescence microscopic method. Type of series: cell-based. The method in brief: (§2)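 OVCAR3 cells treated for 24 h, then imaged by confocal fluorescence microscopy. Nuclei were stained directly with DAPI. α-Tubulin was detected with an Alexa Fluor 647-conjugated secondary antibody. Microtubule architecture, cytoskeleton and nuclear morphology (contraction, fragmentation) were scored.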

The species named for series [3] is Homo sapiens. The experiment in a line: Induction of microtubule disruption in human OVCAR3 cells assessed as change in microtubule architecture at 10 nM after 24 hrs by Alexa Fluor 647/DAPI staining based fluorescence microscopic method. In kind it is cell-based. A digest of the protocol: as §2
The species named for another series is Sus scrofa. The experiment in a line: Inhibition of pig brain tubulin polymerization at 5 uM measured every 1 min for 60 mins by HTS assay.
The species named for series [4] is Homo sapiens. Description: Induction of microtubule disruption in human OVCAR3 cells assessed as cytoskeleton contraction at 1 nM after 24 hrs by Alexa Fluor 647/DAPI staining based fluorescence microscopic method. In kind it is cell-based. A digest of the protocol: as §2
The test system of series [5] is OVCAR-3. The experiment in a line: Cytotoxicity against human OVCAR3 cells assessed as reduction in cell viability after 72 hrs by WST8 assay. In kind it is functional, cell-based. The note with it: OVCAR-3, 72 h.
Series [6] is described as follows: Cytotoxicity against human OVK18 cells assessed as reduction in cell viability after 72 hrs by WST8 assay. Type of series: functional, cell-based. The note with it: OVK18, 72 h.
The species entered for series [7] is Homo sapiens. The experiment in a line: Induction of microtubule disruption in human OVCAR3 cells assessed as nuclear fragmentation at 10 nM after 24 hrs by Alexa Fluor 647/DAPI staining based fluorescence microscopic method. In kind it is cell-based. The method in brief:
as §2

Series [8] is filed under the species Homo sapiens. The experiment in a line: Induction of microtubule disruption in human OVCAR3 cells assessed as cytoskeleton contraction at 10 nM after 24 hrs by Alexa Fluor 647/DAPI staining based fluorescence microscopic method. In kind it is cell-based. The method in brief: as §2
In another series the target is T1, Beta-galactosidase (Homo sapiens, UniProt P16278).
T1 sequence (P16278 whole entry): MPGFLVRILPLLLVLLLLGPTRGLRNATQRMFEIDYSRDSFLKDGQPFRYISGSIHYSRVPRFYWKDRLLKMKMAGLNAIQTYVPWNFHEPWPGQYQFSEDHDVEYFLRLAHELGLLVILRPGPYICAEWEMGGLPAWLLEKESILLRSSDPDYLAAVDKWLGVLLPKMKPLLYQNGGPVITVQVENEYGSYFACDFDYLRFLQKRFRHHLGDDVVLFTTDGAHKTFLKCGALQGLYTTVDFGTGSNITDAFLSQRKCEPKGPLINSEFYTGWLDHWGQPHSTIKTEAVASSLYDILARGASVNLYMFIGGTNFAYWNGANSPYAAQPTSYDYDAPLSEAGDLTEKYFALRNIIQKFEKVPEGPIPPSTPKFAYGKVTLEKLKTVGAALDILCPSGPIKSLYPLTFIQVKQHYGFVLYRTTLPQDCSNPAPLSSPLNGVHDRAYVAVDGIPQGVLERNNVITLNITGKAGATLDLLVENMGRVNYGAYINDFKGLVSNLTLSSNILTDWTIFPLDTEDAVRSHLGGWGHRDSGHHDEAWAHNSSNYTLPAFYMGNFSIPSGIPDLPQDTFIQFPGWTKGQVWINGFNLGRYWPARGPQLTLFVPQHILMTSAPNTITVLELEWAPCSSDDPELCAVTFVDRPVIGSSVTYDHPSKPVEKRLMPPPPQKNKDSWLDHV
The experiment in a line: Prodrug activation in PBS buffer assessed as beta-galactosidase (unknown origin) mediated CA4 formation at 0.2 mM after 1 hr by HPLC analysis. The note with it: 200 µM.

The subject of series [9] is OVCAR-3. The experiment in a line: Cytotoxicity against human OVCAR3 cells assessed as reduction in cell viability at 10 nM after 48 hrs in presence of beta-galactosidase inhibitor beta-GA by WST8 assay. Type of series: functional, cell-based. The method in brief: as §1
For series [10], the species on record is Homo sapiens. Description: Induction of microtubule disruption in human OVCAR3 cells assessed as change in microtubule architecture at 1 nM after 24 hrs by Alexa Fluor 647/DAPI staining based fluorescence microscopic method. Type of series: cell-based. A digest of the protocol:
as §2

The species named for series [11] is Homo sapiens. The experiment in a line: Induction of microtubule disruption in human OVCAR3 cells assessed as nuclear fragmentation at 20 to 200 nM after 24 hrs by Alexa Fluor 647/DAPI staining based fluorescence microscopic method. Type of series: cell-based. The method in brief:
as §2

Series [12] is filed under the species Homo sapiens. Description: Induction of microtubule disruption in human OVCAR3 cells assessed as change in microtubule architecture at 20 to 200 nM after 24 hrs by Alexa Fluor 647/DAPI staining based fluorescence microscopic method. Type of series: cell-based. The method in brief: as §2
In series [13] the test system is OVK18. The experiment in a line: Cytotoxicity against human OVK18 cells assessed as reduction in cell viability at 200 nM after 48 hrs in presence of beta-galactosidase inhibitor beta-GA by WST8 assay. In kind it is functional, cell-based. A digest of the protocol: as §1
The species named for series [14] is Homo sapiens. Description: Induction of microtubule disruption in human OVCAR3 cells assessed as nuclear contraction at 20 to 200 nM after 24 hrs by Alexa Fluor 647/DAPI staining based fluorescence microscopic method. Type of series: cell-based. A digest of the protocol:
as §2

The test system of series [15] is OVCAR-3. Description: Cytotoxicity against human OVCAR3 cells assessed as reduction in cell viability at 200 nM after 48 hrs in presence of beta-galactosidase inhibitor beta-GA by WST8 assay. Type of series: functional, cell-based. The method in brief: as §1
For series [16], the species on record is Homo sapiens. Description: Induction of microtubule disruption in human OVCAR3 cells assessed as cytoskeleton contraction at 20 to 200 nM after 24 hrs by Alexa Fluor 647/DAPI staining based fluorescence microscopic method. In kind it is cell-based. The method in brief:
as §2

Consider `COc1ccc(/C=C\c2cc(OC)c(OC)c(OC)c2)cc1OCc1ccc(O[C@@H]2O[C@H](CO)[C@H](O)[C@H](O)[C@H]2O)cc1`, for which the result with OVK18 [1], with OVCAR-3 [9] and in the series filed under Homo sapiens [10] was inactive. Also, the result in the series listed under Homo sapiens [2], in the series filed under Homo sapiens [3], in the series filed under Homo sapiens [4], in the series listed under Homo sapiens [7] and in the series listed under Homo sapiens [8] was Active. The inhibition result in the series listed under Sus scrofa is “inactive”. Further, the EC50 worked out at 2.47 nM with OVCAR-3 [5] and 2.67 nM in series [6]. Moreover, the Drug metabolism entry at Beta-galactosidase is “Metabolite_Detected”.
With `COc1ccc(/C=C\c2cc(OC)c(OC)c(OC)c2)cc1O` [COMBRETASTATIN A4], the result in the series filed under Homo sapiens [2], in the series filed under Homo sapiens [3], in the series filed under Homo sapiens [7] and in the series filed under Homo sapiens [8] was Active. For the same compound, the values for the EC50 (with OVCAR-3 [5]; in series [6]) were 3.45 nM and 1.99 nM, respectively.
On to `COc1ccc(/C=C\c2cc(OC)c(OC)c(OC)c2)cc1O[C@@H]1O[C@H](CO)[C@H](O)[C@H](O)[C@H]1O`, for which the inhibition entry in the series filed under Sus scrofa is “inactive”. In addition, the result in the series listed under Homo sapiens [11], in the series listed under Homo sapiens [12], in the series filed under Homo sapiens [14] and in the series filed under Homo sapiens [16] was Active. Besides, the result in the series with OVK18 [13] and in the series on OVCAR-3 [15] was inactive. The EC50 with OVCAR-3 [5] stood at 69.1 nM; in series [6], 252 nM. Besides, the Drug metabolism result on Beta-galactosidase is given as “Metabolite_Detected”.

As usually defined, the EC50 is the concentration at which the effect is half-maximal.
